According to ChEMBL document CHEMBL4689842, “EUbOPEN Chemogenomics Library wave 1” (2021):
Several values for one entry are separate records, joined by “and”; a condition that tells them apart may be missing. Equal values may be shown once.

System: U2OS
Assay: Multiplex assay against U2OS
Assay type: toxicity, cell-based
Details: human
Summary of the method: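 Compound was added to live cells that had been stained at seeding with Hoechst33342, BioTracker Green Microtubule Cytoskeleton Dye, MitoTracker Red and Annexin V Alexa Fluor 680, and imaging followed on a CQ1 microscope at 37°C and 5% CO2. CellPathfinder machine-learning gating divided cells into Hoechst high-intensity objects or normal cells, normal cells into healthy, pyknosed or fragmented nuclei, and pyknosed cells into mitotic or apoptotic. Tubulin, mitochondrial-mass and membrane-permeability phenotypes are per cents of healthy-nucleus cells.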

[1] = 12 h, 10 µM, compound concentration 10 uM, replicate 1
[2] = 12 h, 10 µM, compound concentration 10 uM, replicate 2
[3] = 24 h, 10 µM, compound concentration 10 uM, replicate 1
[4] = 24 h, 10 µM, compound concentration 10 uM, replicate 2
[5] = 12 h, 1 µM, compound concentration 1 uM, replicate 1
[6] = 12 h, 1 µM, compound concentration 1 uM, replicate 2
[7] = 24 h, 1 µM, compound concentration 1 uM, replicate 1
[8] = 24 h, 1 µM, compound concentration 1 uM, replicate 2
[9] = 48 h, 1 µM, compound concentration 1 uM, replicate 1
[10] = 48 h, 1 µM, compound concentration 1 uM, replicate 2
[11] = 48 h, 10 µM, compound concentration 10 uM, replicate 1
[12] = 48 h, 10 µM, compound concentration 10 uM, replicate 2

## Cc1sc2c(c1C)C(c1ccc(Cl)cc1)=N[C@@H](CC(=O)OC(C)(C)C)c1nnc(C)n1-2
[1]
  Population Apoptotic (%): 41% and 34%
  Population Fragmented Nuclei (%): 12%
  Population Healthy Nuclei (%): 67% and 58%
  Population Hoechst High Intensity Objects (%): 5% and 6%
  Population Membrane Permeable-Phenotype (%): 21% and 12%
  Population Mitochondria Different-Phenotype (%): 17% and 22%
  Population Mitotic Cells (%): 58% and 65%
  Population Normal (%): 94% and 93%
  Population Pyknosed Nuclei (%): 19% and 20%
  Population Tubulin-Different-Phenotype (%): 17% and 24%
  Total Cell Count: 1986
[2]
  Population Apoptotic (%): 28% and 14%
  Population Fragmented Nuclei (%): 29% and 21%
  Population Healthy Nuclei (%): 55% and 62%
  Population Hoechst High Intensity Objects (%): 13% and 12%
  Population Membrane Permeable-Phenotype (%): 14%
  Population Mitochondria Different-Phenotype (%): 28% and 33%
  Population Mitotic Cells (%): 71% and 85%
  Population Normal (%): 86% and 87%
  Population Pyknosed Nuclei (%): 15% and 16%
  Population Tubulin-Different-Phenotype (%): 36% and 27%
[3]
  Population Apoptotic (%): 88%
  Population Fragmented Nuclei (%): 16% and 20%
  Population Healthy Nuclei (%): 58%
  Population Hoechst High Intensity Objects (%): 5% and 6%
  Population Membrane Permeable-Phenotype (%): 27% and 23%
  Population Mitochondria Different-Phenotype (%): 19% and 29%
  Population Mitotic Cells (%): 12%
  Population Normal (%): 94% and 93%
  Population Pyknosed Nuclei (%): 24% and 20%
  Population Tubulin-Different-Phenotype (%): 30% and 40%
[4]
  Population Apoptotic (%): 76% and 64%
  Population Fragmented Nuclei (%): 30% and 25%
  Population Healthy Nuclei (%): 53% and 52%
  Population Hoechst High Intensity Objects (%): 11% and 12%
  Population Membrane Permeable-Phenotype (%): 20% and 18%
  Population Mitochondria Different-Phenotype (%): 30% and 23%
  Population Mitotic Cells (%): 23% and 35%
  Population Normal (%): 88%
  Population Pyknosed Nuclei (%): 15% and 22%
  Population Tubulin-Different-Phenotype (%): 52% and 34%

## CC[C@H](C)C(=O)O[C@H]1C[C@@H](C)C=C2C=C[C@H](C)[C@H](CC[C@@H]3C[C@@H](O)CC(=O)O3)[C@H]21 [LOVASTATIN]
[5]
  Population Apoptotic (%): 21%
  Population Fragmented Nuclei (%): 13%
  Population Healthy Nuclei (%): 76%
  Population Hoechst High Intensity Objects (%): 12%
  Population Membrane Permeable-Phenotype (%): 7%
  Population Mitochondria Different-Phenotype (%): 5%
  Population Mitotic Cells (%): 78%
  Population Normal (%): 87%
  Population Pyknosed Nuclei (%): 9%
  Population Tubulin-Different-Phenotype (%): 13%
  Total Cell Count: 140
[6]
  Population Apoptotic (%): 25%
  Population Fragmented Nuclei (%): 22%
  Population Healthy Nuclei (%): 68%
  Population Hoechst High Intensity Objects (%): 11%
  Population Membrane Permeable-Phenotype (%): 3%
  Population Mitochondria Different-Phenotype (%): 6%
  Population Mitotic Cells (%): 75%
  Population Normal (%): 88%
  Population Pyknosed Nuclei (%): 8%
  Population Tubulin-Different-Phenotype (%): 3%
  Total Cell Count: 87
[1]
  Population Apoptotic (%): 31%
  Population Fragmented Nuclei (%): 20%
  Population Healthy Nuclei (%): 68%
  Population Hoechst High Intensity Objects (%): 10%
  Population Membrane Permeable-Phenotype (%): 9%
  Population Mitochondria Different-Phenotype (%): 14%
  Population Mitotic Cells (%): 68%
  Population Normal (%): 89%
  Population Pyknosed Nuclei (%): 11%
  Population Tubulin-Different-Phenotype (%): 12%
  Total Cell Count: 163
[2]
  Population Apoptotic (%): 100%
  Population Fragmented Nuclei (%): 4%
  Population Healthy Nuclei (%): 90%
  Population Hoechst High Intensity Objects (%): 8%
  Population Membrane Permeable-Phenotype (%): 10%
  Population Mitochondria Different-Phenotype (%): 12%
  Population Mitotic Cells (%): 0%
  Population Normal (%): 91%
  Population Pyknosed Nuclei (%): 4%
  Population Tubulin-Different-Phenotype (%): 20%
  Total Cell Count: 54
[7]
  Population Apoptotic (%): 18%
  Population Fragmented Nuclei (%): 6%
  Population Healthy Nuclei (%): 84%
  Population Hoechst High Intensity Objects (%): 7%
  Population Membrane Permeable-Phenotype (%): 6%
  Population Mitochondria Different-Phenotype (%): 8%
  Population Mitotic Cells (%): 81%
  Population Normal (%): 92%
  Population Pyknosed Nuclei (%): 8%
  Population Tubulin-Different-Phenotype (%): 14%
  Total Cell Count: 144
[8]
  Population Apoptotic (%): 40%
  Population Fragmented Nuclei (%): 22%
  Population Healthy Nuclei (%): 70%
  Population Hoechst High Intensity Objects (%): 9%
  Population Membrane Permeable-Phenotype (%): 0%
  Population Mitochondria Different-Phenotype (%): 4%
  Population Mitotic Cells (%): 60%
  Population Normal (%): 90%
  Population Pyknosed Nuclei (%): 7%
  Population Tubulin-Different-Phenotype (%): 4%
  Total Cell Count: 93
[3]
  Population Apoptotic (%): 25%
  Population Fragmented Nuclei (%): 13%
  Population Healthy Nuclei (%): 76%
  Population Hoechst High Intensity Objects (%): 6%
  Population Membrane Permeable-Phenotype (%): 8%
  Population Mitochondria Different-Phenotype (%): 7%
  Population Mitotic Cells (%): 75%
  Population Normal (%): 93%
  Population Pyknosed Nuclei (%): 9%
  Population Tubulin-Different-Phenotype (%): 9%
  Total Cell Count: 204
[4]
  Population Apoptotic (%): 28%
  Population Fragmented Nuclei (%): 8%
  Population Healthy Nuclei (%): 79%
  Population Hoechst High Intensity Objects (%): 7%
  Population Mitochondria Different-Phenotype (%): 4%
  Population Mitotic Cells (%): 71%
  Population Normal (%): 92%
  Population Pyknosed Nuclei (%): 11%
  Population Tubulin-Different-Phenotype (%): 23%
  Total Cell Count: 74
[9]
  Population Apoptotic (%): 41%
  Population Fragmented Nuclei (%): 4%
  Population Healthy Nuclei (%): 89%
  Population Hoechst High Intensity Objects (%): 3%
  Population Membrane Permeable-Phenotype (%): 4%
  Population Mitochondria Different-Phenotype (%): 8%
  Population Mitotic Cells (%): 58%
  Population Normal (%): 96%
  Population Pyknosed Nuclei (%): 5%
  Population Tubulin-Different-Phenotype (%): 11%
  Total Cell Count: 129
[10]
  Population Apoptotic (%): 0%
  Population Fragmented Nuclei (%): 10%
  Population Healthy Nuclei (%): 87%
  Population Hoechst High Intensity Objects (%): 7%
  Population Membrane Permeable-Phenotype (%): 1%
  Population Mitochondria Different-Phenotype (%): 5%
  Population Mitotic Cells (%): 100%
  Population Normal (%): 92%
  Population Pyknosed Nuclei (%): 2%
  Population Tubulin-Different-Phenotype (%): 7%
  Total Cell Count: 89
[11]
  Population Apoptotic (%): 40%
  Population Fragmented Nuclei (%): 12%
  Population Healthy Nuclei (%): 78%
  Population Hoechst High Intensity Objects (%): 4%
  Population Membrane Permeable-Phenotype (%): 3%
  Population Mitochondria Different-Phenotype (%): 5%
  Population Mitotic Cells (%): 60%
  Population Normal (%): 95%
  Population Pyknosed Nuclei (%): 8%
  Population Tubulin-Different-Phenotype (%): 4%
  Total Cell Count: 300
[12]
  Population Apoptotic (%): 33%
  Population Fragmented Nuclei (%): 3%
  Population Healthy Nuclei (%): 89%
  Population Hoechst High Intensity Objects (%): 7%
  Population Membrane Permeable-Phenotype (%): 6%
  Population Mitochondria Different-Phenotype (%): 6%
  Population Mitotic Cells (%): 66%
  Population Normal (%): 92%
  Population Pyknosed Nuclei (%): 7%
  Population Tubulin-Different-Phenotype (%): 21%
  Total Cell Count: 96
